High-throughput results as filed in PubChem.
SIAE inh = human SIAE inhibitors, primary screen, biochemical, fluorescence polarization, FP-Rh probe, 1536-well HTS. AID 1053197, 2014. actives 0.69% (n = 370,000). inhibition, % at 9.66 µM. SIAE FP-Rh probe binding;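 active = inhibition above a cutoff: mean of compounds within the control limits plus 3 SD of those, cut at about 17% in these data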;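 also: 0% = plate median of compound wells and 100% = probe without SIAE protein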
Target sequence (Q9HAT2 whole entry, looked up): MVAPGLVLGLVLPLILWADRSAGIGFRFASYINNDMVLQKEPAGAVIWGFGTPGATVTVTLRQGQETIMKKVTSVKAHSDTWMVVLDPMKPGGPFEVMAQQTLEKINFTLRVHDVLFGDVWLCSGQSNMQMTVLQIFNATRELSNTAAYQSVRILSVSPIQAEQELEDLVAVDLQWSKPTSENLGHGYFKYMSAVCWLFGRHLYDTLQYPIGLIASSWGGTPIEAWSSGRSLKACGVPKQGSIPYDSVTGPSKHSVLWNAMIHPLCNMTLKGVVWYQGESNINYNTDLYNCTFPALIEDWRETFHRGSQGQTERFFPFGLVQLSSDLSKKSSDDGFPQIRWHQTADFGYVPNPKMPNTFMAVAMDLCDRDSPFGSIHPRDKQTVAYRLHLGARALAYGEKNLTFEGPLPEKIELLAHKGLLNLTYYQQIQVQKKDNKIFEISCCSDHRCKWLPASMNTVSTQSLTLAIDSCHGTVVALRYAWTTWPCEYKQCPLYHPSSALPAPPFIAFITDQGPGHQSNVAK
PRMT1 inh = PRMT1 methyltransferase inhibitors, primary screen, biochemical, fluorescence polarization; actives 1.3% (n = 370,000); recombinant PRMT1, activity-based probe fluorescence polarization; AID 652257, 2013; inhibition, % at 2.79 µM;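 active = inhibition above about 21% made by adding two undisclosed values, limit read from the data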
TCR-CD3 inh = inhibitors of human TCR-CD3 interaction, primary screen, biochemical, fluorescence, TAMRA-labeled TCR probe. T-cell receptor (TCR). actives 0.37% (n = 360,000). inhibition, % at 9.4 µM; in the data active = inhibition above about 19%;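 also: recombinant mutant TCR 2C K166C tagged with TAMRA read by polarization; 0% = receptor in buffer alone and 100% = receptor with positive control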
ABHD4 inh = ABHD4 inhibitors, primary screen, biochemical, fluorescence polarization, mouse. inhibition, % at 8.92 µM. (Lyso)-N-acylphosphatidylethanolamine lipase (Mus musculus), Q8VD66. purified mABHD4, FP-Rh probe fluorescence polarization. AID 720543, 2013. actives 0.54% (n = 370,000);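 active = inhibition exceeding the mean over every tested compound plus 3 SD, cut at about 30% in these data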;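 also: 0% = plate median of compound wells and 100% = S159A mutant with DMSO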
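Assay system: mouse ABHD4 enzyme, wild type / Also added: fluorescent activity-based probe FP-Rh / Doses: single nominal dose of 8.92 µM, 0.89% DMSO final / Timing: 45 min compound pre-incubation plus 60 min probe step, 25 °C / Signal: FP readout, ex 525 nm / em 598 nm / Control set: S159A mutant/DMSO as 100%, compound-well median as 0%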
rCAG RNA binder = binders of r(CAG) RNA repeats, primary screen, biochemical, fluorescence. r(CAG) RNA repeat, TO-PRO-1 dye displacement fluorescence. inhibition, % at 3 µM. actives 1.3% (n = 370,000). AID 651821, 2012;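 active = inhibition above the plate cutoff, the mean of all test compounds on that plate plus 3 SD, cut at about 35% in these data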;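 also: 0% = DMSO alone and 100% = 100 µM mitoxantrone as full dye displacement; higher means more dye released from RNA so lower well fluorescence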
SIAE inh conf = human SIAE inhibitors, retest, confirmation, biochemical, fluorescence polarization, FP-Rh probe, triplicate; actives 13% (n = 2,300); inhibition, % at 9.66 µM; shares compounds with SIAE inh; AID 1117263, 2014; SIAE FP-Rh activity-based probe;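 active = mean inhibition of the replicates above the hit cutoff set in the primary screen, cut at about 17% in these data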;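 also: 0% = SIAE with DMSO and probe and 100% = probe without SIAE; inhibitors lower polarization as more probe stays unbound to SIAE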
An asterisk follows results filed as active; nt = no result given. Hits are enriched below; roughly 3.3% of the tested compounds scored in any of these assays.

SMILES | SIAE inh | PRMT1 inh | TCR-CD3 inh | ABHD4 inh | rCAG RNA binder | SIAE inh conf
O=C1NC(=O)/C(=C/c2ccc(N3CCOCC3)o2)N1 | 3 | 6 | -7 | 3 | -5 | nt
c1ccc2[nH]c(CN3CCN(c4ncnc5c4oc4ccccc45)CC3)nc2c1 | 20* | 0 | -9 | 6 | 2 | -5
Nc1ccc(N=Nc2ccccc2)cc1[N+](=O)[O-] | 18* | 1 | -3 | 12 | 8 | 3
COc1ccc(-c2cc(-c3nnc(SCC(=O)Nc4nccs4)n3N)[nH]n2)cc1 | -6 | -6 | nt | -4 | 3 | nt
CC(C)Oc1ccc(-c2csc(N3CCC(C(N)=O)CC3)n2)cc1 | 1 | 5 | nt | 2 | nt | nt
CC(C)CNS(=O)(=O)/C=C/c1ccc(F)cc1CNC(=O)OC(C)(C)C | 10 | -4 | nt | 0 | -2 | nt
COc1cc(NC(=O)c2ccccc2F)c(OC)cc1NC(=O)CN1CCOCC1 | 17* | 6 | 0 | 5 | -6 | 3
O=C(CN1C(=O)NC2(CCCC2)C1=O)N1CCCSC1=Nc1ccccc1 | 23* | -3 | -5 | 4 | -4 | 69*
Cc1ccccc1CS(=O)(=O)Cc1ccc(C(=O)Nc2ccccc2C)o1 | -1 | 2 | nt | 1 | 2 | nt
CCn1c2ccccc2c2cc(NC(=O)c3ccc(C)c([N+](=O)[O-])c3)ccc21 | 21* | -1 | -1 | 0 | 4 | -4
O=C(N=Nc1c(O)[nH]c2c(Cl)cc(Cl)cc12)c1ccccc1O | 29* | 3 | 8 | 20 | 6 | -3
NC(c1csc(NC(=O)Nc2ccccc2Cl)n1)C1CCCCC1 (stereo unspecified) | -13 | 1 | -3 | -8 | 23 | nt
COc1ccc(-c2nc(C)sc2CC(=O)O)cc1OC | 18* | -1 | 4 | 4 | 2 | 4
CCCCCn1cc(CCC(=O)Nc2ccc(N(C)c3ccccn3)cc2)c2ccccc21 | 26* | -2 | 2 | -1 | 12 | 27*
COc1ccc(/C=C2/SC(=S)N(CCC(=O)O)C2=O)cc1 | -1 | 4 | -1 | 3 | 11 | nt
Cc1ccc(NC(=O)CN2C(=O)CCSc3ccccc32)cc1C | -1 | 2 | nt | 4 | 4 | nt
Cc1cccc(NC(=O)CSc2nc3nc(C)cc(C)c3c(=O)[nH]2)c1 | 9 | -2 | 5 | -3 | 5 | nt
C=CCn1c(SCC(=O)NCCCC)nc2scc(-c3ccco3)c2c1=O | -4 | 5 | -1 | -20 | 1 | nt
O=C(COC(=O)c1ccccc1SCC(=O)N1CCCC1)Nc1ccc(OC(F)F)cc1 | 20* | 19 | 3 | -7 | -1 | 1
CCN(CC)CCn1c(=N)n(CCO)c2ccccc21 | 21* | 2 | -1 | 2 | -3 | -7
Cc1cc(C)c(NC(=O)C2=COCCO2)c(C)c1 | 17* | -2 | -1 | 1 | -1 | 4
CC(=O)c1c(C)[nH]c(C(=O)Nc2ccc(N3CCCCCC3)cc2)c1C | 26* | 3 | 2 | 29 | 5 | 10
CCC(=O)Nc1nnc(SCCOC)s1 | 58* | 1 | -5 | 2 | 0 | -4
CC(O)(c1cccnc1)c1nc(-c2ccc3c(c2)OCO3)cs1 (stereo unspecified) | 0 | -3 | 4 | -3 | 1 | nt
CC(=O)Nc1ccc(O)cc1[N+](=O)[O-] | 20* | -1 | -2 | -4 | 1 | -3
SMILES | SIAE inh | PRMT1 inh | TCR-CD3 inh | ABHD4 inh | rCAG RNA binder | SIAE inh conf
Cc1ccc(CN2CCCCC(NC(=O)C(C)(C)C)C2=O)cc1 (stereo unspecified) | 0 | -1 | nt | 3 | 0 | nt
COc1ccc(CSc2nnc(SCC(=O)Nc3ccccc3-c3ccccc3)s2)cc1 | -6 | -1 | nt | -12 | 9 | nt
COC(=O)c1cn(C)c2ccc(S(=O)(=O)N(C)C3CCCCC3)cc2c1=O | 20* | -2 | -6 | 4 | 1 | -4
C=CCn1c(SCC(=O)N(CC)C2CCS(=O)(=O)C2)nc2sc3c(c2c1=O)CCC3 (stereo unspecified) | 18* | -1 | 0 | 2 | 1 | 9
CN1CSC2=C(C#N)C(c3cccc(OCc4ccccc4)c3)CC(=O)N2C1 (stereo unspecified) | 1 | 20 | -7 | 6 | 29 | nt
CCOC(=O)C1CCCN(C2CC(=O)N(c3ccc(N4C(=O)CC(N5CCCC(C(=O)OCC)C5)C4=O)cc3)C2=O)C1 (stereo unspecified) | 1 | 15 | 4 | 1 | -7 | nt
O=C(N/N=C/c1c(O)ccc2ccccc12)c1[nH]ncc1Br | 19* | 0 | 11 | 17 | 24 | -5
CN1C/C(=C/c2ccccc2)N2C(=O)C[C@@H](c3ccccc3)N=C12 | -1 | 3 | nt | 9 | -2 | nt
Cc1ccccc1N1CCN(S(=O)(=O)c2ccc3c(c2)oc(=O)n3C)CC1 | 8 | -3 | nt | -2 | 5 | nt
C/C(=N/Nc1ccccc1[N+](=O)[O-])c1ccc([N+](=O)[O-])cc1 | 4 | 0 | -4 | -6 | -1 | nt
O=C(O)c1cn(-c2ccc(F)c(F)c2)c2c(F)c(F)c(F)c(F)c2c1=O | 20* | 3 | 6 | 2 | -1 | 2
O=[N+]([O-])c1ccc(Cl)c(-c2ccc(/C=N/c3c(-c4ccco4)nc4ccccn34)o2)c1 | -1 | 19 | 1 | 10 | 6 | nt
COC(=O)[C@]12C[C@H](CC(=O)NCc3cccc4ccccc34)C(=O)N(CCC3=CCCCC3)C1=C[C@H](C(C)C)O[C@@H]2C1CC1 | 3 | -2 | nt | 2 | 7 | nt
Cc1cc(C)cc(Nc2cc(=O)n(C3CCCCC3)c(=O)[nH]2)c1 | -5 | -5 | 7 | 2 | 5 | nt
Cc1ccc(S(=O)(=O)N(C)C)cc1NC(=O)c1sccc1Cl | 17* | -2 | 0 | -2 | -2 | -2
O=C(N/N=C/c1c(O)ccc2ccccc12)c1cccc(C(F)(F)F)c1 | 25* | 2 | 11 | 21 | 12 | 6
CNC(=O)[C@@H]1CC=C[C@@H]2CCN(c3ccccc3)C(=O)[C@@H]21 | -4 | 0 | nt | 2 | nt | nt
